Converted amounts (≈) assume the structure as drawn.
Tests used:
Streptococcus sanguinis [1] = experiment: Antibacterial activity against Streptococcus sanguinis ATCC 10556 after 24 hrs by broth microdilution method; conditions: ATCC 10556, 24 h
Porphyromonas gingivalis = experiment: Antibacterial activity against Porphyromonas gingivalis ATCC 33277 after 48 hrs by broth microdilution method; type: functional; conditions: ATCC 33277, 48 h
How it was run: (§1)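 Broth microdilution MIC for obligate anaerobes, run in their growth media (Wilkins–Chalgren for F. nucleatum and P. intermedia; supplemented Todd Hewitt broth for P. gingivalis). Inoculum suspended in Brucella broth, final 5 × 10^6 cfu/ml. Twofold dilutions, final 0.12–128 µg/ml. Incubated anaerobically (90% N2/5% H2/5% CO2) at 37 °C for 48 h; MIC is the lowest concentration without turbidity.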

Fusobacterium nucleatum = experiment: Antibacterial activity against Fusobacterium nucleatum ATCC 10953 after 48 hrs by broth microdilution method; type: functional; conditions: ATCC 10953, 48 h
How it was run: as §1

Streptococcus mutans [2] = experiment: Antibacterial activity against Streptococcus mutans ATCC 25175 after 24 hrs by broth microdilution method; conditions: ATCC 25175, 24 h
Prevotella intermedia = experiment: Antibacterial activity against Prevotella intermedia ATCC 25611 after 48 hrs by broth microdilution method; type: functional; conditions: ATCC 25611, 48 h
How it was run: as §1

Streptococcus mutans [3] = experiment: Ratio of compound MBIC50 to bakuchiol MBIC50 for Streptococcus mutans ATCC 25175; type: functional
How it was run: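 MBIC50 from crystal-violet S. mutans biofilm assay (BHI + 2% sucrose, 18 h, 37 °C, 5% CO2, A595 read) for each compound, divided by the bakuchiol MBIC50 from the same assay.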

Streptococcus mutans [4] = experiment: Antibacterial activity against Streptococcus mutans ATCC 25175 after 48 hrs by broth microdilution method; type: functional; conditions: ATCC 25175, 48 h
Streptococcus sanguinis [5] = experiment: Antibacterial activity against Streptococcus sanguinis ATCC 10556 after 48 hrs by broth microdilution method; type: functional; conditions: ATCC 10556, 48 h
Streptococcus mutans [6] = experiment: Antibacterial activity against Streptococcus mutans ATCC 25175 assessed as inhibition of biofilm formation after 18 hrs; type: functional
How it was run: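 Single-species S. mutans biofilm grown in flat-bottom polystyrene wells, BHI with 2% sucrose, 6 × 10^7 cfu/ml final, compound twofold 0.12–128 µg/ml, 18 h at 37 °C in 5% CO2. Wells rinsed with PBS pH 7.2, methanol-fixed, stained with 0.1% crystal violet, eluted in 95% ethanol, A595 read. % inhibition relative to untreated control; MBIC50 is the lowest concentration giving ≥50% inhibition.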

Actinomyces viscosus [7] = experiment: Antibacterial activity against Actinomyces viscosus ATCC 15987 after 48 hrs by broth microdilution method; type: functional; conditions: ATCC 15987, 48 h
Actinomyces viscosus [8] = experiment: Antibacterial activity against Actinomyces viscosus ATCC 15987 after 24 hrs by broth microdilution method; conditions: ATCC 15987, 24 h

MIC (Streptococcus sanguinis [1]): 4 µg/mL (≈ 11.4 µM)
MIC (Porphyromonas gingivalis): 2 µg/mL (≈ 5.71 µM)
MIC (Fusobacterium nucleatum): > 128 µg/mL
MIC (Streptococcus mutans [2]): 4 µg/mL (≈ 11.4 µM)
MIC (Prevotella intermedia): 2 µg/mL (≈ 5.71 µM)
MIC (Actinomyces viscosus [8]): 4 µg/mL (≈ 11.4 µM)
Compound: CC(C)=CCC[C@](C)(/C=C/c1ccc(O)cc1)/C=C/c1ccc(F)cc1
MBC (Porphyromonas gingivalis): 4 µg/mL (≈ 11.4 µM)
MBC (Fusobacterium nucleatum): > 128 µg/mL
MBC (Prevotella intermedia): 4 µg/mL (≈ 11.4 µM)
Ratio (Streptococcus mutans [3]): 2
MBC (Streptococcus mutans [4]): 4 µg/mL (≈ 11.4 µM)
MBC (Streptococcus sanguinis [5]): 8 µg/mL (≈ 22.8 µM)
MBIC50 (Streptococcus mutans [6]): 8 µg/mL
MBC (Actinomyces viscosus [7]): 8 µg/mL (≈ 22.8 µM)

Source: ChEMBL document CHEMBL1177882, “Novel bisstyryl derivatives of bakuchiol: targeting oral cavity pathogens” (2010)
